Data set [1] deals with T1, High mobility group protein B1 (Mus musculus) (UniProt P63158).
T1 sequence (whole entry): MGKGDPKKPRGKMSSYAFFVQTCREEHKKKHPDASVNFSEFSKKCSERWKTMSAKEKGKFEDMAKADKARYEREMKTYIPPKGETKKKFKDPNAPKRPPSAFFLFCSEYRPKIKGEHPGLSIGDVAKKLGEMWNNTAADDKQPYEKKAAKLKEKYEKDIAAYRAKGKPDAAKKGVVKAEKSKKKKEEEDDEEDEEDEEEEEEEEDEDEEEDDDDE
In words: Inhibition of HMGB1 translocation from nucleus to cytosol in LPS-stimulated mouse RAW264.7 cells assessed as inhibition of TNF-alpha production at 10 uM measured after 4 hrs by ELISA relative to control. Put shortly: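 Raw264.7 cells in serum-free DMEM were treated with 100 ng/mL LPS and 10 μM compound (final). After 4 h, medium was diluted in 1% BSA/PBS and secreted TNF-α was quantified by ELISA against a standard curve of TNF-α protein. Inhibition is relative to control. At least three independent experiments.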
Background: An ELISA detects its analyte on a solid surface through an enzyme-linked reagent.

The species named for data set [2] is Mus musculus. In words: Inhibition of ERK phosphorylation in LPS-stimulated mouse RAW264.7 cells at 20 uM pretreated followed by LPS-induction by Western blot analysis. An outline of the steps: (§1)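 Raw264.7 cells were pretreated with 20 μM compound, then stimulated with 100 ng/mL LPS, with DMSO as control. Lysates in RIPA buffer with protease and phosphatase inhibitors were normalized by BCA and run on SDS-PAGE/Western blot for phospho-p38, JNK and ERK, with GAPDH as loading control. Detection by ECL, and band intensities were quantified. At least three independent experiments.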

Data set [3] can be described thus: Cytotoxicity against mouse RAW264.7 cells assessed as cell viability at 10 uM in presence of LPS measured after 24 hrs by WST assay relative to control. Format: cell-based. The settings on record: read-out: Activity. An outline of the steps: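 Raw264.7 cells, seeded 1 day earlier, were washed into serum-free DMEM and given 100 ng/mL LPS plus compound (10 μM) for 24 h. After the supernatant was removed, wells were refilled with 10% FBS DMEM and WST reagent was added for 20 min at 37 °C. Absorbance was read at 450 nm, and viability is relative to vehicle. At least three independent experiments.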

Data set [4] can be described thus: Half life in ICR mouse at 10 mg/kg, ip by LC/MS/MS method. In kind it is ADME, organism-based. The following applies: in vivo.
The nature of data set [5]: Equilibrium aqueous solubility of the compound by microsol method. Format: physicochemical. An outline of the steps:
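Equilibrium aqueous solubility by the μsol method. Mean ± SD, n = 3.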

For data set [6], the target named is T1, High mobility group protein B1 (Mus musculus). In words: Inhibition of HMGB1 nuclear translocation in LPS-stimulated mouse RAW264.7 cells at 20 uM pretreated for 1 hr followed by LPS-induction measured after 2 hrs by Hoechst 33342/TRITC staining based immunofluorescence microscopic method. An outline of the steps:
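Raw264.7 cells on chambered coverglass were pretreated with 20 μM compound for 1 h, then given 500 ng/mL LPS for 2 h. Cells were fixed in 4% paraformaldehyde, permeabilized with methanol at −20 °C, blocked with 2% BSA, and stained with anti-HMGB1 plus TRITC secondary and Hoechst 33342. Imaged by deconvolution fluorescence microscopy. At least three independent experiments.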

The target in data set [7] is T2, High mobility group protein B1 (Homo sapiens) (UniProt P09429).
T2 sequence (whole entry): T1 sequence (whole entry) with D189E, E202D
In words: Inhibition of ICM-BP binding to recombinant human HMGB1 assessed as reduction in Cy5-azide incorporation pretreated for 60 mins followed by ICM-BP addition for 20 mins and subsequent UV light irradiation for 5 mins by fluorescence assay. Put shortly:
(§2)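 Purified HMGB1 (1 μg in water) was pretreated with competitor for 60 min, with DMSO held at 0.8% final. ICM-BP (5 μM) was then added for 20 min, followed by 365 nm UV for 5 min on ice. Cy5-azide was attached by click reaction, then samples were run on 12.5% SDS-PAGE and in-gel fluorescence scanned. Competitor was dosed in a graded series.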

The target in data set [8] is MAP kinase p38 (Mus musculus) (UniProt P47811+O08911+Q9WUI1+Q9Z1B7). In words: Inhibition of MAPK p38 phosphorylation at Thr180/Tyr182 resdiues in LPS-stimulated mouse RAW264.7 cells at 20 uM pretreated followed by LPS-induction by Western blot analysis. Put shortly: as §1
In general terms: In western blotting, separated proteins are transferred to a membrane and probed.

The species entered for data set [9] is Mus musculus. In words: Inhibition of NF-kappaB p65 nuclear translocation in LPS-stimulated mouse RAW264.7 cells at 20 uM pretreated followed by LPS-induction by Hoechst 33342/TRITC staining based immunofluorescence microscopic method. Put shortly: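 NF-κB p65 immunofluorescence in Raw264.7 cells pretreated with 20 μM compound, then stimulated with 500 ng/mL LPS. Fixation was 4% paraformaldehyde, methanol permeabilization at −20 °C, and BSA blocking. Cells were stained with anti-p65 plus TRITC secondary and Hoechst 33342 nuclear stain, then imaged by deconvolution microscopy. At least three independent experiments.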

The species named for data set [10] is Mus musculus. In words: Inhibition of JNK phosphorylation at Thr183/Tyr185 resdiues in LPS-stimulated mouse RAW264.7 cells at 20 uM pretreated followed by LPS-induction by Western blot analysis. Put shortly: as §1
Data set [11] has as its target T1, High mobility group protein B1 (Mus musculus). In words: Inhibition of HMGB1 translocation from nucleus to cytosol in LPS-stimulated mouse RAW264.7 cells assessed as inhibition of NO release at 10 uM measured after 24 hrs by Griess assay relative to control. Put shortly:
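Raw264.7 cells, seeded 1 day earlier, were moved to serum-free DMEM and exposed to 100 ng/mL LPS with 10 μM compound for 24 h. Supernatant NO was measured with Griess reagent (sulfanilamide/N-(1-naphthyl)ethylenediamine/phosphoric acid) at room temperature, absorbance 548 nm. Inhibition was set against LPS+DMSO wells, blank-corrected, with four control wells. At least three independent experiments.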
(The Griess reaction detects nitrite, a stable product of nitric oxide.)

Data set [12] is described as follows: Stability in human liver microsomes assessed as compound remaining preincubated for 5 mins followed by NADPH addition measured after 30 mins LC/MS/MS method. Format: ADME, microsome. The following applies: read-out: Stability. An outline of the steps: (§3)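 Compounds were incubated with human or mouse liver microsomes in 100 mM potassium phosphate, pH 7.4, at 37 °C for 5 min. NADPH regenerating solution was added, and the reaction was stopped at 30 min with ice-cold acetonitrile containing imipramine internal standard. Percent remaining was measured by LC/MS/MS. Mean ± SD, n = 3.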

Data set [13] concerns the target T1, High mobility group protein B1 (Mus musculus). The data set can be described thus: Inhibition of HMGB1 nuclear translocation in LPS-stimulated mouse RAW264.7 cells assessed as inhibition of IL-6 production at 10 uM pretreated for 1 hr followed by LPS-induction by Western blot analysis. Put shortly: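 Raw264.7 cells were pretreated with 10 μM compound for 1 h, then given 100 ng/mL LPS. IL-6 released into the culture medium was detected by Western blot with ECL chemiluminescence, DMSO as control. At least three independent experiments.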

Data set [14] deals with Mus musculus. In words: Anti-inflammatory activity in C57BL/6(B6) mouse model of CLP-induced sepsis assessed as survival rate at 10 mg/kg, ip administered daily for 21 days starting from 1 hr prior to CLP-induction (reference value: 10 %). Format: functional.
A short description of data set [15]: Stability in mouse liver microsomes assessed as compound remaining preincubated for 5 mins followed by NADPH addition measured after 30 mins LC/MS/MS method. Format: ADME, microsome. The settings on record: read-out: Stability. An outline of the steps:
as §3

Data set [16] has as its system Mus musculus. In words: Anti-inflammatory activity in C57BL/6(B6) mouse model of CLP-induced sepsis assessed as decrease in serum IL-6 level at 10 mg/kg, ip administered daily for 21 days starting from 1 hr prior to CLP-induction by ELISA. Format: functional, organism-based. Put shortly:
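Serum IL-6 measured by sandwich ELISA. Blood was taken from CLP-induced C57BL/6 mice 24 h after surgery. Plates coated with anti-IL-6 mAb overnight at 4 °C and blocked with 1% BSA/PBS; serum incubated overnight at 4 °C. Detection used biotinylated anti-IL-6 and streptavidin-HRP, TMB development and absorbance at 450 nm. Run in triplicate, three independent repeats.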

Data set [17] concerns the target T2, High mobility group protein B1 (Homo sapiens). The data set can be described thus: Inhibition of ICM-BP binding to recombinant human HMGB1 assessed as reduction in Cy5-azide incorporation at 1 to 20 uM pretreated for 60 mins followed by ICM-BP addition for 20 mins and subsequent UV light irradiation for 5 mins by fluorescence assay. An outline of the steps:
as §2

Data set [18] has as its system Mus musculus. In words: Anti-inflammatory activity in C57BL/6(B6) mouse model of CLP-induced sepsis assessed as increase in survival rate at 10 mg/kg, ip administered daily for 9 days starting from 1 hr prior to CLP-induction. In kind it is functional, organism-based. Put shortly: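 C57BL/6 mice from a specific pathogen-free facility underwent CLP. The cecum was ligated below the ileocecal valve 5.0 mm from the tip, punctured once with a 20-gauge needle and a little stool extruded, then the abdomen was closed. Mice received 10 mg/kg ip daily for 9 days and survival was followed against vehicle-treated mice.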

In data set [19] the test system is Mus musculus. In words: Anti-inflammatory activity in C57BL/6(B6) mouse model of CLP-induced sepsis assessed as decrease in serum IL-6 level at 10 mg/kg, ip administered daily for 9 days starting from 1 hr prior to CLP-induction by ELISA. Format: functional, organism-based.

Changes are numbered by the printed parent chain. Converted amounts (≈) assume the structure as drawn. The source made the active and inactive calls. The calls are words filed in the database; no cut-off is given here.

As for `COc1cc(OC)cc(-n2c(=O)n3n(c2=O)C2C(=CC3)C(C)(C)Oc3cc(O)ccc32)c1` (stereo unspecified), the inhibition (in general, the change of the read-out against control, counted positive when it falls) in [1] is 60%; in data set [7] it was “Dose-dependent effect”; in data set [11], 94%. Moreover, the inhibition result (in the data set filed under Mus musculus [2]; in [6]; in data set [8]; in the data set listed under Mus musculus [9]; in the data set listed under Mus musculus [10]; in data set [13]) was “Active” in each case. Besides, the viability at 24 h, 10 µM in data set [3] came out at 121%. Also, the half-life – broadly, the time in which the quantity being followed falls by half – in data set [4] is 5 h. Besides, in data set [5], the solubility (thermodynamic) (in general, the concentration in solution at equilibrium with solid) is 65.1 µg/mL (≈ 149 µM). The remaining at 0.5 h is 41.2% in [12] and 20.2% in [15]. Besides, the survival at 10 mg/kg with Mus musculus [14] is 56%. Moreover, in the data set with Mus musculus [16], the outcome was Active.
Take `Cn1c(=O)n2n(c1=O)C1C(=CC2)C(C)(C)Oc2cc(O)ccc21` (stereo unspecified): the viability at 24 h, 10 µM in data set [3] was 114%. Besides, the inhibition in data set [11] was 45%. The inhibition result in [17] was “inactive”.
On to `CC1(C)Oc2cc(O)ccc2C2C1=CCn1c(=O)n(-c3ccccc3)c(=O)n12` (stereo unspecified), for which the inhibition in [1] is 43%; in data set [7], “Dose-dependent effect”; in data set [11], 87%. Also, the inhibition result (in the data set listed under Mus musculus [2]; in data set [6]; in [8]; in the data set listed under Mus musculus [9]; in the data set filed under Mus musculus [10]; in data set [13]) was “Active” each time. The viability at 24 h, 10 µM in data set [3] is 105%. For the same molecule, the solubility (thermodynamic) in data set [5] worked out at 23.5 µg/mL (≈ 62.3 µM). For the same molecule, the result with Mus musculus [18], with Mus musculus [19] and in the data set with Mus musculus [16] was Active. In addition, the values for the remaining at 0.5 h in data set [12] and in [15] were 0.82% and 0.41%, respectively. The survival at 10 mg/kg in the data set on Mus musculus [14] was 45%.
With `CC(=O)c1ccc(-n2c(=O)n3n(c2=O)C2C(=CC3)C(C)(C)Oc3cc(O)ccc32)cc1` (stereo unspecified), the figures for the inhibition in [1], in [7] and in data set [11] were 68%, “Dose-dependent effect” and 93%, respectively. In addition, the inhibition result (in the data set listed under Mus musculus [2]; in [6]; in data set [8]; in the data set filed under Mus musculus [9]; in the data set filed under Mus musculus [10]; in data set [13]) was “Active” each time. The viability at 24 h, 10 µM in data set [3] was determined as 111%. For the same molecule, in [5], the solubility (thermodynamic) was 162 µg/mL (≈ 387 µM). The figures for the remaining at 0.5 h in data set [12] and in [15] were 30.2% and 2.46%, respectively. Moreover, in the data set on Mus musculus [14], the survival at 10 mg/kg turned out to be 74%. The result in the data set with Mus musculus [16] was Active.
